# Source: PubChem BioAssay (several laboratories)
# ROCK2 inh – blocks human Rho kinase 2 activity | purified ROCK2, Kinase-Glo ATP depletion luminescence | inhibition, % at 6 µM | 0.35% of 60,000 active | AID 604;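 active = inhibition above the screen-wide mean inhibition plus 3 SD, cut at about 18% in these data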;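 also: plate controls were DMSO wells for no effect and Y-27632 control wells after no-enzyme background subtraction for full effect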
# RORA act – RORA (human) activation; P35398; CHO-K1 Gal4-RORA LBD luciferase reporter, luminescence; percent increase over mock-subtracted basal signal; activation, % at 10 µM; 1.5% of 65,000 active;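 active = activation above the mean of all tested compounds plus 3 SD, cut at about 49% in these data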;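 also: 0% = DMSO-treated RORA cells and 100% = added signal equal to DMSO minus mock-transfected cells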
# SF1 activator – activators of human nuclear receptor SF-1; Q13285; CHO-K1 Gal4-SF-1 LBD luciferase reporter; % increase over DMSO SF-1-specific signal; activation, % at 10 µM; 1.9% of 65,000 active; AID 522;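 active = activation above the mean activation of all tested compounds plus 3 SD, cut at about 50% in these data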
# Target sequence (Q13285 whole entry, looked up, the tested form may be a part): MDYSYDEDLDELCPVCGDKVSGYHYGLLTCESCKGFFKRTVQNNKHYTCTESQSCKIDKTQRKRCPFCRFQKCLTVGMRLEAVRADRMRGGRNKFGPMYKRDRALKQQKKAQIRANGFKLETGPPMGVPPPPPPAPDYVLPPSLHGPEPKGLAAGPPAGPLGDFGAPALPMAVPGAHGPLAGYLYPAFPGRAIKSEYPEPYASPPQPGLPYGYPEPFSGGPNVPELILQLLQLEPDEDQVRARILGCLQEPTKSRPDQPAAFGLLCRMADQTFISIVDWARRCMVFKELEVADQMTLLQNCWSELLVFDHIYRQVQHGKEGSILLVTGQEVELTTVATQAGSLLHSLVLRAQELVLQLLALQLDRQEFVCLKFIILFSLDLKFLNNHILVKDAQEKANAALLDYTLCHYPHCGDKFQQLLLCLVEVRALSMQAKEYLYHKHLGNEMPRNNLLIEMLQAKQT
#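 Test system: transient Gal4-SF-1 LBD reporter, CHO-K1; Amount: 4,000 CHO-K1 cells per well; Doses: 10 µM only; Timing: compound exposure 20 h at 37 °C; Signal: luciferase light emission; Read-out basis: percent activation relative to DMSO median and mock-transfected background; Control set: DMSO negative control and −SF1 background wells; Replicates: one test per compound.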
# Htt clearance – compounds clearing mutant huntingtin protein; HeLa Exon1htt(103Q)mCFP, aggregate imaging; zero = plate's median compound well; inhibition, % at 1.5 µM; 0.42% of 47,000 active;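 active = inhibition of aggregate fluorescence above about 70%, also judged a hit by eye on the cell image, limit read from the data, passing the limit was not always enough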;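 also: cells exposed to compound for three days before fixation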
# PKA inh – blocks human protein kinase A activity; P17612; PKA Kemptide phosphorylation, Kinase-Glo ATP luminescence; inhibition, % at 6 µM; 0.1% of 65,000 active;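 active = inhibition above the screen-wide mean inhibition plus 3 SD, cut at about 21% in these data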
# JNK3 inh – blocks human JNK3 kinase activity; 0.61% of 60,000 active; P53779; purified JNK3 kinase activity, HTS; inhibition, % at 8 µM; in the data active = inhibition above about 17%;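 also: 0% = DMSO and 100% = reference inhibitor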
# * = called active by the depositor; nt = not tested or not shown. An excerpt weighted towards active compounds, which were near 2.9% of everything screened.
SMILES,ROCK2 inh,RORA act,SF1 activator,Htt clearance,PKA inh,JNK3 inh
CCOC(=O)CC(=O)CSc1nc2c(cc1C#N)CCCCC2,0,19,59*,nt,-2,0
COc1ccc(-n2nc3ccccc3n2)cc1,8,19,33,nt,6,14
CN(C)c1ccc(C(c2nnnn2C2CCCCC2)N2CCN(C(=O)c3ccco3)CC2)cc1 (stereo unspecified),5,-40,-5,nt,6,1
CC(=O)c1c(C)[nH]c(C(=O)NCCC2=CCCCC2)c1C,0,69*,84*,-10,6,0
Cc1nc2ccc(S(=O)(=O)NCC(=O)N3CCC(C)CC3)cc2s1,2,2,6,-295,0,4
O=C(Nc1ccc(NC(=O)c2ccco2)nc1)c1cccnc1,-4,22,55*,4,-5,5
CCC(=O)Nc1ccc2nc(C)n(CC(=O)Nc3ccccc3)c(=O)c2c1,-1,-20,3,nt,1,-6
CCCOC(=O)c1ccc(NC(=O)C2CCCO2)cc1 (stereo unspecified),0,9,68*,-21,-4,1
Cn1c(C(=O)N2CCc3ccccc3C2)cc2oc3ccccc3c21,3,22,57*,nt,5,-1
CCn1nccc1C(=O)Nc1ccc(Cl)cc1Cl,5,31,67*,-26,0,-4
COc1ccc(NC(=O)CSc2nc(C)c3c(c2C#N)CCCC3)cc1,nt,nt,nt,7,nt,nt
CCc1cc2cc3c(cc2nc1SCC(=O)Nc1cc(C)on1)OCO3,6,-32,-23,nt,13,-6
CC(=O)Nc1nc(-c2cccs2)cs1,9,16,3,14,4,-3
COc1ccc(NC(C)=O)cc1NC(=O)CSc1nc2ncccc2[nH]1,5,14,3,nt,3,-3
O=C(Nc1nc(-c2cccs2)cs1)c1ccc(Cl)s1,0,68*,34,nt,8,6
O=C(CCCn1c(=S)[nH]c2ccccc2c1=O)NCc1ccco1,6,1,7,44,8,19*
O=C(NCC(=O)N(CC1CCCO1)C(C(=O)NC1CCCC1)c1cccnc1)c1ccco1 (stereo unspecified),4,11,-8,nt,10,0
CCOc1ccc(Br)cc1CC(=O)O,-12,10,-6,75*,0,2
Cc1ccc(NC(=O)c2ccc(OC(=O)c3cc4ccccc4o3)cc2)cc1,nt,nt,nt,-4,nt,nt
O=C(Nn1cnc2ccccc2c1=O)c1ccccc1Cl,3,37,65*,-5,9,-3
COc1ccc(Cl)cc1-c1n[nH]c(=S)o1,10,-6,22,nt,10,37*
O=C(O)c1c(Cl)c(Cl)c(Cl)c(Cl)c1C(=O)N1CCOCC1,-1,12,-12,-27,2,6
COc1ccc(/C=C2\SC(=S)N(NC(=O)c3csc4c3CCCC4)C2=O)cc1,nt,nt,nt,14,nt,nt
CCN(CC)CCn1c(NCc2ccc(OC)cc2)nc2ccccc21,8,10,-4,86*,7,0
COc1ccc(CNc2nc(NCc3ccc(OC)c(OC)c3)n(C(=O)c3cccs3)n2)cc1OC,nt,nt,nt,-15,nt,nt
SMILES,ROCK2 inh,RORA act,SF1 activator,Htt clearance,PKA inh,JNK3 inh
Cc1cccnc1NC(=O)Nc1ccc(F)cc1,4,46,98*,17,3,10
N#Cc1c(N2CCCC2)nc(N)c2c(N)nc(N3CCCC3)cc12,8,28,50*,nt,14,-7
Nc1ccc2cn[nH]c2c1,23*,-5,0,nt,8,0
COc1cc(NC(=O)c2ccc(COc3ccccc3Br)o2)cc(OC)c1OC,1,-21,-27,31,-1,20*
CCOc1ccc2nc(N3CCC(C(=O)N4CCN(c5ncccn5)CC4)CC3)sc2c1,0,70*,18,nt,-7,-2
Oc1ccccc1-c1cc(-c2ccc3c(c2)OCCO3)n[nH]1,nt,55*,36,nt,4,nt
O=C(CCCCCn1c(SCC(=O)c2ccccc2)nc2ccccc2c1=O)NCc1ccco1,11,5,1,nt,14,28*
CCN(CC)C(=O)CCNS(=O)(=O)c1ccc(C)cc1,nt,nt,nt,11,nt,nt
